# From the M2OR odorant receptor database
# Key:
# Details in all cases: stereoisomer not certain
# UniProt Q7TR79 = target: T1, UniProt Q7TR79
# T1 sequence (whole entry): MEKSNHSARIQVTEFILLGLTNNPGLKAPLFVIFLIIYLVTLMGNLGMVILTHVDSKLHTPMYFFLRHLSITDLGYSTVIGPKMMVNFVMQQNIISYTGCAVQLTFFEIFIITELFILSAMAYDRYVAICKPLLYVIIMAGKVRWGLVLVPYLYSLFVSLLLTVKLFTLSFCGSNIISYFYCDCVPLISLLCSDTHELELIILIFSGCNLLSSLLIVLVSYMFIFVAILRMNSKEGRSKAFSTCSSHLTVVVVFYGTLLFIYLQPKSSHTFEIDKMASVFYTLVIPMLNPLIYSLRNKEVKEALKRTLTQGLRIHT
# How it was run: (§1)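 Each entry records the cell line, G-protein, co-transfected protein and tags used. Methods varied with the source, often transient luciferase assays in mammalian cell lines. A receptor–molecule pair is called responsive (active) if the original authors judged its signal statistically different from baseline and non-responsive (inactive) otherwise.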
# UniProt Q7TRX0 = target: T2, UniProt Q7TRX0
# T2 sequence (whole entry): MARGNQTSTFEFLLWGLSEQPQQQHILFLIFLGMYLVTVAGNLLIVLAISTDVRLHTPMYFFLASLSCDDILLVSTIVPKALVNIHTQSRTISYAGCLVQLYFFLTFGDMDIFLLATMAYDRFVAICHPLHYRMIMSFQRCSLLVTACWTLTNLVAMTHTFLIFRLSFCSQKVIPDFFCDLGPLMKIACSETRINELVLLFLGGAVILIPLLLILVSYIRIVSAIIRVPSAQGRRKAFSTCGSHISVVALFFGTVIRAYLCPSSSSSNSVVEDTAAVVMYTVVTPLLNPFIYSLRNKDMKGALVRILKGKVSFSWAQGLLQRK
# How it was run: as §1
# UniProt Q7TR71 = target: T3, UniProt Q7TR71
# T3 sequence (whole entry): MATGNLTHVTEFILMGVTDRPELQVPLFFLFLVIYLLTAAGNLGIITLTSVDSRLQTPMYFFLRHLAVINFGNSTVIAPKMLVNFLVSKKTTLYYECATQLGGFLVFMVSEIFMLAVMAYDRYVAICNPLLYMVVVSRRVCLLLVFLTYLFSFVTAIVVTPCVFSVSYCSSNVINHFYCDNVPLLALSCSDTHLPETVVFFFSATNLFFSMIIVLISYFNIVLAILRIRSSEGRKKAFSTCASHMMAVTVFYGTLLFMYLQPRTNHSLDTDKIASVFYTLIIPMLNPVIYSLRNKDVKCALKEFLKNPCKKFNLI
# How it was run: as §1
# UniProt Q7TRA3 = target: T4, UniProt Q7TRA3
# T4 sequence (whole entry): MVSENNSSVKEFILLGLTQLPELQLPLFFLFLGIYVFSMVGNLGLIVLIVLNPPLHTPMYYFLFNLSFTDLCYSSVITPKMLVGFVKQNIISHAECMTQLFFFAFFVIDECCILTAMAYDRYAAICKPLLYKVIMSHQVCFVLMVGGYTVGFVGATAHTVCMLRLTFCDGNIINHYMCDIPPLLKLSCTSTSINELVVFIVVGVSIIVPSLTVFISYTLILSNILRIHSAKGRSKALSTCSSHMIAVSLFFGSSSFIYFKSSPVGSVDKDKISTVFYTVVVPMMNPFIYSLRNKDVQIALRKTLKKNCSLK
# How it was run: as §1
# UniProt Q7TRE4 = target: T5, UniProt Q7TRE4
# T5 sequence (whole entry): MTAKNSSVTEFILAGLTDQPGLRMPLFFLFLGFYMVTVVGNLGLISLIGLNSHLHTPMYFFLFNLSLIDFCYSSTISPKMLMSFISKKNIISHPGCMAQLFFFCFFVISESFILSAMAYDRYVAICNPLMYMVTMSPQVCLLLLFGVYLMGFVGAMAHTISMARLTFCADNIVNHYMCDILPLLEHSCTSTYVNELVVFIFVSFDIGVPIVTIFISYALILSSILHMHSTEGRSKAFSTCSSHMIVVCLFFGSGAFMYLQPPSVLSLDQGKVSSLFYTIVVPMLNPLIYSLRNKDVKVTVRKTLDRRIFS
# How it was run: as §1
# UniProt Q7TRW1 = target: T6, UniProt Q7TRW1
# T6 sequence (whole entry): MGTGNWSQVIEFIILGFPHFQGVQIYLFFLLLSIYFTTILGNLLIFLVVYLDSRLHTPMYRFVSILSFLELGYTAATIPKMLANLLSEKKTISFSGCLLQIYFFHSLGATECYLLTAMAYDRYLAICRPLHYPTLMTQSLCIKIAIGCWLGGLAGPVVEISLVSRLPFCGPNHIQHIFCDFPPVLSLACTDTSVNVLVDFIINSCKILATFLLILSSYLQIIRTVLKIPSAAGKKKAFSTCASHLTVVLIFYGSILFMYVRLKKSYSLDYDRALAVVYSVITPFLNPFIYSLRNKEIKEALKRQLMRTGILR
# How it was run: as §1
# UniProt Q8VEU7 = target: T7, UniProt Q8VEU7
# T7 sequence (whole entry): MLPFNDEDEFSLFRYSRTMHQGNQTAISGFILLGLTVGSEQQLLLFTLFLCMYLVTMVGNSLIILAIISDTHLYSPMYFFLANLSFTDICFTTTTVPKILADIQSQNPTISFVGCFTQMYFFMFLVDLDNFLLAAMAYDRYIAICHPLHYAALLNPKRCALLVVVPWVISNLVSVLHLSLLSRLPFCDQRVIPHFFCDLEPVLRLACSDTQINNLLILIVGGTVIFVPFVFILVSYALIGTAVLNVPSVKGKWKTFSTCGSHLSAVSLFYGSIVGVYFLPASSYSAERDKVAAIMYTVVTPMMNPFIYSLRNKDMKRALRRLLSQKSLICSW
# How it was run: as §1
# UniProt Q8VF05 = target: T8, UniProt Q8VF05
# T8 sequence (whole entry): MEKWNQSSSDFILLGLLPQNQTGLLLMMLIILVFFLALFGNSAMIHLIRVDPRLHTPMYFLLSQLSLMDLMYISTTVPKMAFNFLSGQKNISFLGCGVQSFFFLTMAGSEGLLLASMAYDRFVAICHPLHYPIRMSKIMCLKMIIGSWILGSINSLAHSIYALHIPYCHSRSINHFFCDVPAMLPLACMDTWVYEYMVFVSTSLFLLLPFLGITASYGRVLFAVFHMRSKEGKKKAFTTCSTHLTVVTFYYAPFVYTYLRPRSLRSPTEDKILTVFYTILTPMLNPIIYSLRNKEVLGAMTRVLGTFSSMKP
# How it was run: as §1
# UniProt Q7TRM0 = target: T9, UniProt Q7TRM0
# T9 sequence (whole entry): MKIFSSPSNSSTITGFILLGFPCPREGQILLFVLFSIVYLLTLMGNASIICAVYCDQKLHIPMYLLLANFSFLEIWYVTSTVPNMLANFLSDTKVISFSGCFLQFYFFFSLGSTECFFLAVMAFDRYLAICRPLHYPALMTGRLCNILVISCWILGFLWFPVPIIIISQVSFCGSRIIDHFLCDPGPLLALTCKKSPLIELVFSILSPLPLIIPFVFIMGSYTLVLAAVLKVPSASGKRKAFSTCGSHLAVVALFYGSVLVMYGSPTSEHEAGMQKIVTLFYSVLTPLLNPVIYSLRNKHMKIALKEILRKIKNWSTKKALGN
# How it was run: as §1
# UniProt Q7TRN9 = target: T10, UniProt Q7TRN9
# T10 sequence (whole entry): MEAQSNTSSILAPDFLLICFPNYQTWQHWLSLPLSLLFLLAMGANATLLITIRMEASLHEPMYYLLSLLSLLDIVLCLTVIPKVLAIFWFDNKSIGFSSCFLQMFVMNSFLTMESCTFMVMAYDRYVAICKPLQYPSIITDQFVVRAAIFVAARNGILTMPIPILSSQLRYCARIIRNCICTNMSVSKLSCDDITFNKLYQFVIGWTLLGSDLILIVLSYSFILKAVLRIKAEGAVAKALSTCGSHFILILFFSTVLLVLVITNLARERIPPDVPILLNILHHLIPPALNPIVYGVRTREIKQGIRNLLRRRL
# How it was run: as §1
# UniProt Q7TRR8 = target: T11, UniProt Q7TRR8
# T11 sequence (whole entry): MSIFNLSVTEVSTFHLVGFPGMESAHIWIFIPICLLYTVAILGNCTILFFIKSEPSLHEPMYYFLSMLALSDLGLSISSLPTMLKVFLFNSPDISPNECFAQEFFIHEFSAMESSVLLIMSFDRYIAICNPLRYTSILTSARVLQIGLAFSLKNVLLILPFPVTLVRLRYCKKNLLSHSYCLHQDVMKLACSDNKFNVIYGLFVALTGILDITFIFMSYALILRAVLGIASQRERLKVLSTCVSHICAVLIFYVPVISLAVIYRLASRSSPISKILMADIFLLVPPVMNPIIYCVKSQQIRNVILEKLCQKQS
# How it was run: as §1
smiles,measurement,setting,value
O=C(O)CCCCCCCCC(=O)O,odorant receptor agonist call,UniProt Q7TR79,inactive
same,odorant receptor agonist call,UniProt Q7TRX0,inactive
c1ccccc1,odorant receptor agonist call,UniProt Q7TR71,inactive
same,odorant receptor agonist call,UniProt Q7TR79,inactive
same,odorant receptor agonist call,UniProt Q7TRA3,inactive
same,odorant receptor agonist call,UniProt Q7TRE4,inactive
same,odorant receptor agonist call,UniProt Q7TRW1,inactive
same,odorant receptor agonist call,UniProt Q7TRX0,inactive
same,odorant receptor agonist call,UniProt Q8VEU7,inactive
same,odorant receptor agonist call,UniProt Q8VF05,active
CC(C)CS,odorant receptor agonist call,UniProt Q7TR79,inactive
same,odorant receptor agonist call,UniProt Q7TRX0,inactive
O=C([O-])CCCCCCC(=O)[O-].[H+].[H+],odorant receptor agonist call,UniProt Q7TR79,inactive
same,odorant receptor agonist call,UniProt Q7TRM0,inactive
same,odorant receptor agonist call,UniProt Q7TRN9,inactive
same,odorant receptor agonist call,UniProt Q7TRR8,inactive
same,odorant receptor agonist call,UniProt Q7TRX0,inactive
CC1(C)CC(=O)CC(=O)C1,odorant receptor agonist call,UniProt Q7TR79,inactive
same,odorant receptor agonist call,UniProt Q7TRX0,inactive
Cc1ccc2c(c1)OCC(=O)CO2,odorant receptor agonist call,UniProt Q7TR79,inactive
same,odorant receptor agonist call,UniProt Q7TRX0,inactive
Cc1ccccc1OC(=O)C(C)C,odorant receptor agonist call,UniProt Q7TR79,inactive
same,odorant receptor agonist call,UniProt Q7TRX0,inactive
Cc1occc1SSc1ccoc1C,odorant receptor agonist call,UniProt Q7TR79,inactive
same,odorant receptor agonist call,UniProt Q7TRX0,inactive
O=C([O-])CCCCCCCC(=O)[O-].[H+].[H+],odorant receptor agonist call,UniProt Q7TR79,inactive
same,odorant receptor agonist call,UniProt Q7TRM0,inactive
same,odorant receptor agonist call,UniProt Q7TRN9,inactive
same,odorant receptor agonist call,UniProt Q7TRR8,inactive
same,odorant receptor agonist call,UniProt Q7TRX0,inactive
C1CCOC1,odorant receptor agonist call,UniProt Q7TR79,inactive
same,odorant receptor agonist call,UniProt Q7TRX0,inactive
CC=CC(=O)C1=C(C)CCCC1(C)C,odorant receptor agonist call,UniProt Q7TR79,inactive
same,odorant receptor agonist call,UniProt Q7TRX0,inactive
COC(OC)c1ccccc1,odorant receptor agonist call,UniProt Q7TR79,inactive
same,odorant receptor agonist call,UniProt Q7TRX0,inactive
CCCC(C)=O,odorant receptor agonist call,UniProt Q7TR71,inactive
same,odorant receptor agonist call,UniProt Q7TRA3,inactive
same,odorant receptor agonist call,UniProt Q7TRE4,inactive
same,odorant receptor agonist call,UniProt Q7TRW1,inactive
same,odorant receptor agonist call,UniProt Q8VEU7,inactive
same,odorant receptor agonist call,UniProt Q8VF05,active
Cc1c(C)c(C)c(C=O)c(C)c1C,odorant receptor agonist call,UniProt Q7TR79,inactive
same,odorant receptor agonist call,UniProt Q7TRX0,inactive
C=C(CC)CCCC(C)(C)O,odorant receptor agonist call,UniProt Q7TR79,inactive
same,odorant receptor agonist call,UniProt Q7TRX0,inactive
CCCO,odorant receptor agonist call,UniProt Q7TR79,inactive
same,odorant receptor agonist call,UniProt Q7TRX0,inactive
Cc1ccc(C(C)C)c(O)c1,odorant receptor agonist call,UniProt Q7TR79,inactive
same,odorant receptor agonist call,UniProt Q7TRX0,inactive
CCC(C)c1nccnc1OC (stereo not drawn),odorant receptor agonist call,UniProt Q7TR79,inactive
same,odorant receptor agonist call,UniProt Q7TRX0,inactive
C=CC(=C)CCC=C(C)C,odorant receptor agonist call,UniProt Q7TR79,inactive
same,odorant receptor agonist call,UniProt Q7TRX0,inactive
C=CCOC(=O)CCCCCC,odorant receptor agonist call,UniProt Q7TR71,inactive
same,odorant receptor agonist call,UniProt Q7TR79,inactive
same,odorant receptor agonist call,UniProt Q7TRA3,inactive
same,odorant receptor agonist call,UniProt Q7TRE4,inactive
same,odorant receptor agonist call,UniProt Q7TRW1,inactive
same,odorant receptor agonist call,UniProt Q7TRX0,inactive
same,odorant receptor agonist call,UniProt Q8VEU7,inactive
same,odorant receptor agonist call,UniProt Q8VF05,inactive
CCC(C(=O)O)c1ccccc1 (stereo not drawn),odorant receptor agonist call,UniProt Q7TR71,inactive
same,odorant receptor agonist call,UniProt Q7TRA3,inactive
same,odorant receptor agonist call,UniProt Q7TRE4,inactive
same,odorant receptor agonist call,UniProt Q7TRW1,inactive
same,odorant receptor agonist call,UniProt Q8VEU7,inactive
same,odorant receptor agonist call,UniProt Q8VF05,inactive
